Source: PubChem BioAssay (Broad Institute)
Calb FLC: C. albicans growth modulation with fluconazole; C. albicans CaCi-2 (fluconazole-resistant clinical isolate) + fluconazole, Alamar Blue growth, 48 h; AID 1979; growth inhibition, % (concentration not given with the values); 0.57% of 300,000 active;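 active = growth inhibition above about 58% in most replicates, limit read from the data, passing the limit was not always enough; inconclusive = exactly half the replicates above a set limit; inactive = most replicates below a set limit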;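 also: all wells also contain fluconazole at 8 µg/ml as a sub-toxic cotreatment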
Beta apoptosis: blocks beta cell apoptosis | INS-1E cytokine-induced death, ATP luminescence, 48 h; percent of positive-control rescue, neutral wells zero | 0.8% of 300,000 active | protection from apoptosis, % (test concentration not listed);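 active = Every replicate reaches about 75%, or at least half do and their mean reaches it too, limit read from the data; inconclusive = At least half of replicates reach the limit but their mean does not; inactive = Under half of replicates reach the limit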;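 also: higher means more ATP so stronger rescue from cytokine killing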
PolyA inh: inhibitors of polyadenylation in S. cerevisiae; S. cerevisiae SKY197-pL101 polyadenylation reporter, beta-gal luminescence; efflux-impaired pdr1/pdr3 knockout yeast; score 100 = 6 SD above DMSO; activity score, % at 12 µM; 0.02% of 300,000 active;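 active = lowest replicate activity score at least 50, where 100 means six control SD above control mean; inconclusive = lowest score under 50 but half or more replicates reach 50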;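 also: yeast exposed to compound for 9 h at 30 °C; higher score means more reporter readthrough which indicates perturbed polyadenylation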
HIF act: HIF pathway transcriptional activation; U2OS HRE-luciferase reporter, luminescence; normalized: DMSO 0%, desferrioxamine 100%; activation, % at 7.5 µM (by protocol); 0.32% of 300,000 active;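 active = mean activation of at least 10% of the iron chelator positive control signal, with at least half of replicates also reaching 10%; inconclusive = mean and replicate majority disagree about reaching 10%; inactive = mean and most replicates under 10%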
CSC inhib: blocks cancer stem cells; 1.1% of 300,000 active; inhibition, % at 7.5 µM; cancer stem cell-like cells viability, luminescence; in the data active = inhibition above about 75%; inconclusive = no clear call, values can overlap the other calls; tested in HMLE shEcad cells
T cruzi inh: T. cruzi replication inhibition; T. cruzi beta-gal in NIH3T3, luminescence, 90 h; inhibition, % (test concentration not listed); 1.4% of 300,000 active;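 active = mean inhibition across valid replicates above about 55%, limit read from the data; inconclusive = mean below that limit but half or more replicates reach it; inactive = mean below it, under half of replicates reach it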;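 also: signal also drops with host cell toxicity which is not excluded here; higher percent means less beta-gal luminescence so fewer parasites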
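System – NIH/3T3 host cells with β-galactosidase reporter T. cruzi · Doses – single 50 nL compound addition per well in DMSO · Reagent – 5000 T. cruzi trypomastigotes/well · Medium – Low-serum DMEM with 2% FBS · Timing – ≥90 h infection period, 3 h prior cell attachment · Evaluation – parasite load inhibition, % · Technique – GalScreen luminescence, 60 min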
A number is an active result; - = inactive; ? = inconclusive; . = no result given; ! = not confirmed by another sample. This is a sample that favours compounds with a hit; in the whole collection about 3.1% have one here.

SMILES | Calb FLC | Beta apoptosis | PolyA inh | HIF act | CSC inhib | T cruzi inh
O=[N+]([O-])c1ccc(N/N=C/c2ccc(OCc3cccc4ccccc34)cc2)nc1 | - | - | - | - | - | -
COc1ccc(Br)cc1/C=C/C(=O)NC(=S)Nc1ccc(CN2CCOCC2)cc1 | - | - | - | - | - | -
COc1cc2[nH]c(Cl)c([N+](=O)[O-])c2cc1OC | - | - | - | - | - | -
CN=c1scc(-c2ccc(OC)cc2)n1/N=C(\C)c1cccnc1 | - | - | . | - | - | 58
COc1cccc(CN2CCCC(C(=O)N3CCCCC3)C2)c1 (stereo unspecified) | - | - | - | - | - | -
Oc1ccccc1Nc1nc(NCc2ccco2)c2ccccc2n1 | - | - | - | - | . | -
CCOC(=O)C1=C(COC(=O)c2ccco2)NC(=O)NC1CC (stereo unspecified) | . | - | . | . | . | .
CN(C)c1cccc(C(=O)Nc2cccc(S(=O)(=O)NC3=NCCC3)c2)c1 | - | . | - | - | - | -
NC(=O)c1nsc(C(=O)N(c2cccc(F)c2)C(C(=O)NC2CCCC2)c2ccco2)c1N (stereo unspecified) | - | - | - | - | - | -
CCn1nc(C)c(CNC(=O)c2cc(COc3ccccc3SC)on2)c1C | - | - | - | - | - | -
CCCCCCc1cc2cc(S(=O)(=O)c3ccc(Cl)cc3)c(=O)oc2cc1O | - | - | - | . | 86.9 | -
CC(=O)N1c2ccccc2Sc2ccccc21 | - | - | - | - | - | -
CC[C@H](C)[C@H]1O[C@]2(CC[C@@H]1C)C[C@@H]1C[C@@H](CC=C(C)[C@@H](O[C@H]3C[C@H](OC)[C@@H](O[C@H]4C[C@H](OC)[C@@H](O)[C@H](C)O4)[C@H](C)O3)[C@@H](C)C=CC=C3CO[C@@H]4[C@H](O)C(C)=C[C@@H](C(=O)O1)[C@]34O)O2 | . | 87.3 | . | . | 102.9 | .
COc1ccc(-n2cccc2/C=C2\C(=N)N3N=C(C(C)C)SC3=NC2=O)cc1 | 98 | - | - | - | - | -
O=[N+]([O-])CC(c1ccccc1)P(=O)(c1ccccc1)c1ccccc1 (stereo unspecified) | 94 | - | - | - | - | -
C[n+]1c2n(c3ccccc31)N=C(c1ccc(-c3ccccc3)cc1)CS2 | 103 | 108 | - | - | - | 60
Fc1ccccc1N1CCN(C2CCCN(Cc3cccc(C(F)(F)F)c3)C2)CC1 (stereo unspecified) | - | . | - | - | - | 71.6
O=C(Nc1nnc(Cc2c[nH]c3ccccc23)s1)c1ccc(Cl)cc1Cl | - | - | - | - | - | -
COCCNC(=S)N(CCc1c(C)[nH]c2ccc(Cl)cc12)Cc1cccs1 | - | - | - | - | 79 | -
Cc1ccc(NC(=O)/C=C/c2ccc3c(c2)OCO3)nc1 | - | - | - | - | 109.6 | -
O=C(c1ccc2c(c1)OCO2)C1CCCN(Cc2cccn2-c2cccnc2)C1 (stereo unspecified) | - | - | - | - | - | 58
CCOc1ccc(NS(=O)(=O)c2cc(C(=O)N(CC)CC(=O)NCc3cccs3)ccc2C)cc1 | - | - | - | - | - | -
CCn1c(SCC(=O)N2c3ccccc3CCc3ccccc32)nc2c1c(=O)n(C)c(=O)n2C | ? | - | - | - | - | -
CCOC(=O)c1c(C)[nH]c(C(=O)COC(=O)c2cc(C)oc2C)c1C | . | - | . | . | - | .
COc1ccc(OC)c2[nH]c(C(=O)N/N=C/c3ccccc3O)cc12 | 90 | 96 | - | ? | - | -
SMILES | Calb FLC | Beta apoptosis | PolyA inh | HIF act | CSC inhib | T cruzi inh
Oc1ccc(Nc2nc(-c3ccccc3O)nc3ccccc23)cc1 | - | - | - | - | 83.0 | -
COc1ccc(-c2csc(NC(=S)NC(=O)c3ccco3)n2)cc1Br | - | - | - | - | - | -
CC(C)C(=O)N1CCN(c2ccccc2NC(=O)c2ccc([N+](=O)[O-])o2)CC1 | - | - | - | - | - | 56.3
CCCCNC(=O)[C@@H]1CC=C[C@@H]2CCN(Cc3ccc(Cl)c(Cl)c3)C(=O)[C@@H]21 | - | - | - | - | - | -
CS(=O)(=O)c1ccc(C(=O)OCC(=O)NC23CC4CC(CC(C4)C2)C3)cc1[N+](=O)[O-] | - | - | - | - | 155.0 | -
Cc1cc(C)c(S(=O)(=O)c2ccccc2Cl)c(Cl)n1 | - | - | - | - | - | 55
O=C(CN1CCN(Cc2ccc(Cl)cc2)CC1)N/N=C/C=C/c1ccccc1[N+](=O)[O-] | - | - | - | - | - | -
CCOC(=O)Cn1nc(C)c(NC(=O)COc2ccccc2[N+](=O)[O-])c1C | - | - | - | - | - | -
COc1cccc(CN2CCN(Cc3c(C)nn(C(C)C)c3C)CC2CCO)c1 (stereo unspecified) | - | - | - | - | - | 71.3
Cc1cc([N+](=O)[O-])nn1CC(=O)NCc1ccc(Cl)cc1 | - | - | - | - | - | -
COc1ccc(/C=C2/C(=O)N(Cc3ccccc3)N=C2C)cc1 | - | - | - | - | - | -
CCCC(=O)NC(c1ccc(C)cc1)c1ccc2cccnc2c1O (stereo unspecified) | 85.9 | 112.0 | - | 124.8 | 110.2 | 72.2
Cc1cc(C)c(C#N)c(SCC(=O)c2ccc(Cl)cc2Cl)n1 | - | - | - | - | - | 75.5
C=C[C@]1(C)C[C@@H](OC(=O)CSCCN(CC)CC)[C@]2(C)C(C)CC[C@]3(CCC(=O)[C@H]32)[C@@H](C)[C@@H]1O (stereo partly specified) | - | - | - | - | - | 59!
Cc1cc(C(=O)Nc2ccc3ccccc3c2)c(C)o1 | - | - | - | - | - | -
COc1ccc(S(=O)(=O)N(C(=O)c2ccco2)c2cc3sc(=O)oc3c3ccccc23)cc1 | - | 98 | - | - | - | -
Cc1ccc(S(=O)(=O)N2CCC(=O)N(C(COCc3ccc(Cl)cc3Cl)Cc3ccccc3)CC2)cc1 (stereo unspecified) | - | - | - | - | - | 74.8
OCCC1CN(Cc2nc3c(s2)CCCC3)CCN1Cc1ccsc1 (stereo unspecified) | - | - | - | - | - | -
O=C(CCC(=O)N1CCSc2ccccc21)NCCc1ccccc1 | - | - | - | - | - | -
O=C(NNc1cccc(Cl)n1)c1cccnc1Cl | - | - | - | - | - | -
COc1cccc(/C=N/NC(=O)c2ccoc2C)c1O | - | 86 | - | 25 | - | -
N#CC1=C(N)NC(SCc2ccc(Br)cc2)=C(C#N)C12CCCCC2 | - | - | - | - | - | 66.4
CC1(C)Cc2c(cnn2-c2ccc(F)cc2)C(NC(=O)CCN2CCCCC2=O)C1 (stereo unspecified) | - | - | - | - | - | -
CCn1c(=NC(=O)CS(=O)(=O)c2ccc(C)cc2)sc2cccc(OC)c21 | - | . | - | - | - | 59
Cc1ccc(OCC2Cn3c(nc4c3c(=O)[nH]c(=O)n4C)O2)cc1C (stereo unspecified) | - | - | - | - | - | -
O=C(c1cc(-c2ccc(O)cc2)on1)N1CCN(c2ccccc2)CC1 | - | - | - | - | 104 | -
Cc1ccc2nc(-c3ccc(NS(=O)(=O)c4ccc(F)c(F)c4)cc3)sc2c1 | - | - | - | - | 103 | -
COCCCNC(=S)NNC(=O)c1csc2ccccc12 | - | . | - | - | . | -
COc1cc2c3nnc(-c4ccc(F)cc4)c-3cn(Cc3ccc(F)cc3)c2cc1OC | ? | - | - | - | - | -
